Results of several laboratories.
Effect on: cell growth or viability

Structure (SMILES)	cell line	technique	time	notes	IC50 [µM]
CNC(=O)c1cc(Oc2ccc(NC(=O)Nc3ccc(Cl)c(C(F)(F)F)c3)cc2)ccn1	NCI-H460	MTT	72 h	–	3.81
COc1cc2c(cc1OC)-c1cc3ccc(OC)c(OCCN)c3c[n+]1CC2	NCI-H460	MTT	72 h	–	> 80
C=CC(=O)Nc1cc(Nc2nccc(-c3cn(C)c4ccccc34)n2)c(OC)cc1N(C)CCN(C)C	NCI-H460	–	72 h	–	5.38
COc1cc2nc(N3CCN(C(=O)C4COc5ccccc5O4)CC3)nc(N)c2cc1OC (stereo not drawn)	HK-1	MTT	48 h	–	31.7
O=C1CCN2C(=O)c3cc(F)c(F)cc3C2C(=O)Nc2ccccc21 (stereo not drawn)	L6	–	–	–	> 290
CC1(C)CCC(CN2CCN(c3ccc(C(=O)NS(=O)(=O)c4ccc(NCC5CCOCC5)c([N+](=O)[O-])c4)c(Oc4cnc5[nH]ccc5c4)c3)CC2)=C(c2ccc(Cl)cc2)C1	RS4-11	ATP luminescence	48 h	–	0.0045
C=C(F)C(=O)N1CCN(c2nc(OC[C@@H]3CCCN3C)nc3c2CCN(c2cccc4cccc(Cl)c24)C3)C[C@@H]1CC#N	KYSE-410	ATP luminescence	–	3D culture	0.107
COc1cc2nc(N3CCN(C(=O)c4ccco4)CC3)nc(N)c2cc1OC	HK-1	MTT	48 h	–	30
N=C(NN=CCc1ccc(OC(F)(F)F)cc1)NN=CCc1ccc(OC(F)(F)F)cc1	L6	resazurin	70 h	–	4.02
Cc1cc(/C=C/C#N)cc(C)c1Nc1ccnc(Nc2ccc(C#N)cc2)n1	HNE1	MTT	48 h	–	14.1
N=C(N/N=C/c1ccc(Oc2ccc(Cl)cc2)cc1)N/N=C/c1ccc(Oc2ccc(Cl)cc2)cc1	L6	resazurin	70 h	–	3.18
O=C1c2ccccc2C23C(=O)Nc4ccccc4C2(O)CCN13 (stereo not drawn)	L6	–	–	–	> 330
N#Cc1cccc(C=NNC(=N)NN=Cc2cccc(C#N)c2)c1	L6	resazurin	70 h	–	6.65
CO/N=C1/CCN2C(=O)c3ccccc3C2C(=O)Nc2ccccc21 (stereo not drawn)	L6	–	–	–	> 300
COc1cc2c3c(n(CCCNCCO)c(=O)c2cc1OC)-c1nc2c(cc1C3=O)OCO2	RS4-11	MTS	72 h	–	0.034
